# From PubChem BioAssay
# The list shows a part of the results. A number with no mark means an inactive call. The source made the active and inactive calls.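 The calls were made as follows: active = substances whose mean melting-temperature shift, as a percentage of the reference inhibitor's shift, reaches about 5.3% (limit read from the data); inactive = the rest.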
# Target: Carboxy-terminal domain RNA polymerase II polypeptide A small phosphatase 1 (Homo sapiens) (UniProt Q9GZU7)
# Assay: SCP1 melting temperature change from compounds – biophysical, differential scanning fluorimetry, orthogonal assay for Scp-1 inhibitor project, confirmation (AID 540329);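 also: 0% = Tm of DMSO wells and 100% = Tm with sodium orthovanadate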
# Details: Recombinant SCP1, Sypro Orange thermal shift Tm; at 40 µM; active compounds read high
# Method in brief: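 System: human Scp-1 phosphatase catalytic domain, residues 76-261; Quantity: 10 µM Scp-1 stock; Medium: Tris acetate pH 5.5, MgCl2, Tween-20; Compound dosing: single dose; Schedule: melting ramp from 20 to 95 °C at 0.03 °C/s; Measured by: differential scanning fluorimetry; Read-out basis: melting temperature shift relative to vanadate; Control set: vanadate reference.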
# Chain of Carboxy-terminal domain RNA polymerase II polypeptide A small phosphatase 1 (Homo sapiens) (Q9GZU7 76-261 limits assumed): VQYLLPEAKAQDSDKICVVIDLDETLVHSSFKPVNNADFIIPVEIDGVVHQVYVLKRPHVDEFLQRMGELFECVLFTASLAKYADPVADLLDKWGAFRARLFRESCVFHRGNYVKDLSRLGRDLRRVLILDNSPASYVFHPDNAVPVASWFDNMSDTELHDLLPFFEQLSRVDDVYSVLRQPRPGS
row,Structure (SMILES),thermal shift relative to vanadate control
1,COc1ccc(/C=C/C(=O)OCC(=O)NC2CCCCCC2)cc1OC,-3.16%
2,O=C(COC(=O)c1ccccc1O)NCc1ccco1,-13.8%
3,ON=C1/C(=N\O)CC2(C/C1=N/O)OCCO2,4.94%
4,COc1cccc(NC(C)=[N+](C)CCNS(=O)(=O)c2ccc(Cl)cc2)c1,-9.24%
5,O=C(Nc1cccnc1)c1cc2cc(Br)ccc2oc1=O,0.88%
6,CC(C)CCOc1ccc(C(=O)C[N+]2(C)CCOCC2)cc1,-16.6%
7,O=C(Nc1cc(S(=O)(=O)N2CCCCC2)ccc1Cl)C1COc2ccccc2O1 (stereo not given),-12%
8,C=C1c2cccc(OC)c2O[C@H](C(=O)OCC)[C@@H]1CCCCCC,-6.9%
9,O=C(O)c1ccc(N/N=C/c2ccc3ncccc3c2)cc1,4.85%
10,CO/N=C(\C(=O)N[C@@H]1C(=O)N2C(C(=O)O)=C(COC(C)=O)CS[C@H]12)c1csc(N)n1 (stereo in doubt),-5.16%
11,CCOC(=O)C1=C(C)c2ccccc2OC1(C)C(=O)OCC (stereo not given),-2.89%
12,C=Cc1ccc(C(=O)N2CCCC(CCC(=O)N3CCN(c4ccccn4)CC3)C2)cc1 (stereo not given),-35.8%
13,COc1ccc(Cl)cc1C=CC=NNC(=O)c1ccncc1,-17.4%
14,Cc1ccccc1NC(=O)CN1C(=O)N/C(=C\c2cccn2-c2cccc(C(=O)O)c2)C1=O,7.04% (active)
15,COc1ccc(S(=O)(=O)c2c[nH]c(=S)[nH]c2=O)cc1Cl,13.1% (active)
